Source: PubChem
Shown is part of a subset that was picked to be rich in hits.
UPR CHOP act – apoptotic UPR (CHOP) activation | hit rate 0.34% among 330,000 | CHO-CHOP luciferase reporter, luminescence; percent of tunicamycin response over DMSO baseline | activation, % at 10 µM;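 active means at 10 µM dose, activation of 40% or more, normalized to positive control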;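 further: 100% = tunicamycin at 10 µg/mL and 0% = DMSO alone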
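measured by = luciferase luminescence | assay system = CHO-CHOP cells, stable luciferase reporter of PERK-eIF2a-CHOP signalling | amount = 500 reporter cells seeded per well | timing = 6 h compound exposure at 37 °C after overnight seeding | controls = positive tunicamycin 10 µg/mL, negative DMSO alone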
Dynein transport – blocks dynein driven cargo transport along microtubules; 3617.4 mouse cells, GR-EGFP nuclear translocation imaging; test concentration mostly 20 µM; stimulated with dexamethasone, 1 µM; hits give low values; z-score, hits read low; hit rate 0.47% among 220,000; AID 1381;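 active means plate z-score of nuclear minus cytoplasmic receptor signal below a set negative limit, without overly bright fluorescence or cell loss, cut at about -3.5 in these data, passing the limit was not always enough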;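 further: z-score of nuclear minus cytoplasmic ring GR-EGFP intensity difference per well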
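medium = tetracycline-free induction medium containing charcoal-stripped FBS | probe or stimulus = dexamethasone, 1.0 µM final | timing = 48 h induction, then 1 h compound, then 30 min agonist, 37 °C | detection = automated 10x imaging of fixed Hoechst-stained cells | read-out basis = nuclear versus cytoplasmic GR-EGFP signal, averaged per well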
L major viab – Leishmania major promastigote growth inhibition; hit rate 9% among 200,000; inhibition, % at 10 µM; Leishmania major promastigotes, resazurin fluorescence viability; AID 1063; in the data active means inhibition above about 50%;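 further: promastigotes grown with compound for 44 hours at 28 °C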
CHOP inh – CHOP inhibition in unfolded protein response; CHO-K1 CHOP-promoter luciferase, tunicamycin-induced, 15-18 h; inhibition, % at 10 µM; hit rate 3.8% among 220,000; AID 2732;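 active means compounds that reduced the stress-induced luciferase reporter signal by more than about 70% of percent inhibition, limit read from the data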;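 further: 0% = tunicamycin plus vehicle and 100% = wells without tunicamycin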
T cruzi repl – blocks replication of Trypanosoma cruzi; T. cruzi beta-gal in NIH3T3, luminescence, 90 h; AID 1885; hit rate 1.4% among 300,000; inhibition, % (concentration not given with the values);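 active means mean inhibition across valid replicates above about 55%, limit read from the data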;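 further: signal also drops with host cell toxicity which is not excluded here; 0% = plate median of DMSO wells and 100% = zero luminescence signal; higher percent means less beta-gal luminescence so fewer parasites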
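Material: NIH/3T3 host cells with β-galactosidase reporter T. cruzi; Input: 5,000 host fibroblasts per well; Medium: DMEM, 2% fetal bovine serum; Compound: 50 nL DMSO compound solution per well; Schedule: 3 h host attachment, then at least 90 h co-culture; Detection: luminescent β-galactosidase signal after 60 min lysis.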
UPR XBP1 act – activators of adaptive arm of unfolded protein response (XBP1). CHO-XBP1 luciferase reporter, IRE1-XBP1 UPR activation, luminescence; percent of tunicamycin response, DMSO as zero. activation, % at 20 µM. hit rate 0.33% among 330,000;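 active means versus positive control, 20 µM dose yields 30% or more activation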;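 further: 100% = tunicamycin at 10 µg/mL and 0% = DMSO only wells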
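Material: CHO-XBP1 cells stably carrying IRE1-XBP1-driven luciferase reporter / Amount: 1000 cells per well / Compound: 20 µM, 1% DMSO / Times: 6 h treatment, 37 °C / Detection: luciferase luminescence / Measure: % activation of reporter signal versus tunicamycin and DMSO controls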
CHOP inh conf – confirmation of CHOP induction inhibitors; AID 504437; CHO-CHOP promoter luciferase reporter, tunicamycin-induced, luminescence; inhibition, % at 10 µM; hit rate 45% among 2,100; shares compounds with CHOP inh;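 active means mean of three repeat readings of reporter signal inhibition above a set limit, cut at about 70% in these data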;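 further: 0% = tunicamycin plus vehicle and 100% = wells lacking tunicamycin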
* hit, by the source's call.

How did CCOc1ccc(C(=O)NCC(=O)NCC(c2cccs2)N2CCOCC2)cc1 (stereo unspecified) do in these assays?
UPR CHOP act: 1; T cruzi repl: -5; UPR XBP1 act: -2

How did O=C(Nc1ccccc1)Nc1cc(OCC(F)(F)F)cc(OCC(F)(F)F)c1 do in these assays?
Dynein transport: 0.31; L major viab: 100*; CHOP inh: 107*; T cruzi repl: 87*; CHOP inh conf: 126*

How did Cc1ccnc(NC(=O)C2CCN(S(=O)(=O)c3cccc4nsnc34)CC2)c1 do in these assays?
UPR CHOP act: -1; Dynein transport: 0.51; L major viab: 10; CHOP inh: 38; T cruzi repl: -7; UPR XBP1 act: -1

Results for Cn1c(=O)c2ncn(CC(=O)Nc3nc(-c4ccc(Cl)cc4)cs3)c2n(C)c1=O ?
UPR CHOP act: 2; Dynein transport: -0.35; L major viab: 1; CHOP inh: 100*; T cruzi repl: 3; UPR XBP1 act: 0; CHOP inh conf: 61

How did Cc1oc(-c2ccccc2Cl)nc1CS(=O)CC(=O)NCCCN1CC(C)CC(C)C1 (stereo unspecified) do in these assays?
UPR CHOP act: 0; T cruzi repl: 13; UPR XBP1 act: -5

How did CC(C)(C)c1ccc(OCC(=O)N/N=C/c2ccc(N3CCOCC3)cc2)cc1 do in these assays?
UPR CHOP act: 2; Dynein transport: 0.29; L major viab: 0; CHOP inh: 105*; T cruzi repl: -12; UPR XBP1 act: -3; CHOP inh conf: 65

What do the screens show for `Cc1ccccc1C(OCC(O)CN1CCN(CCO)CC1)c1ccccc1` (stereo unspecified)?
UPR CHOP act: 0; T cruzi repl: -6; UPR XBP1 act: -1

Results for Cc1ccc(C(=O)CCC(=O)Nc2cccc(C(F)(F)F)c2)cc1 ?
UPR CHOP act: -3; Dynein transport: -0.65; L major viab: -6; CHOP inh: 102*; T cruzi repl: -2; UPR XBP1 act: -2; CHOP inh conf: 41

What do the screens show for `N#C/C(=C\c1ccc(OC(=O)c2ccc(Br)s2)cc1)c1nc2ccccc2[nH]1`?
Dynein transport: -1; L major viab: 2; CHOP inh: 100*; CHOP inh conf: 39

Results for CCOc1ccc2nc(NC(=O)CSc3nnnn3C3CCCCC3)sc2c1 ?
UPR CHOP act: 1; Dynein transport: 1.4; L major viab: 10; CHOP inh: 107*; T cruzi repl: 56*; UPR XBP1 act: -1; CHOP inh conf: 110*

How did O=C(CCCN1C(=O)S/C(=C/C=C/c2ccccc2)C1=O)Nc1ccc(C(=O)O)cc1 do in these assays?
UPR CHOP act: 3; T cruzi repl: -27; UPR XBP1 act: 0

How did CC(C)COC(=O)c1cccc2c1-c1ccccc1/C2=N\O do in these assays?
UPR CHOP act: -1; Dynein transport: -0.39; L major viab: 6; CHOP inh: 101*; T cruzi repl: 6; UPR XBP1 act: 0; CHOP inh conf: 64

What do the screens show for `Cc1ccc(C)c(-n2nnnc2Sc2nnnn2-c2ccccc2)c1`?
UPR CHOP act: 6; Dynein transport: -3.2; L major viab: 98*; T cruzi repl: -6; UPR XBP1 act: -3; CHOP inh conf: 24

How did COc1ccccc1N1CCN(C(=O)c2oc3c(c2C)C(=O)CC(C)(C)C3)CC1 do in these assays?
UPR CHOP act: 0; T cruzi repl: 7; UPR XBP1 act: -3

What do the screens show for `CC(=O)Oc1cccc(/C=c2\sc3nc(-c4ccco4)nn3c2=O)c1`?
UPR CHOP act: 4; Dynein transport: -1.1; L major viab: -4; CHOP inh: 107*; T cruzi repl: -14; UPR XBP1 act: 0; CHOP inh conf: 27

How did COc1ccc(-c2c(-c3ccccc3OC)oc3ccccc23)cn1 do in these assays?
UPR CHOP act: 1; UPR XBP1 act: 0

How did CC(O)CN=c1cc(-c2ccccc2)oc2ccc(Cl)cc12 (stereo unspecified) do in these assays?
UPR CHOP act: 6; Dynein transport: -0.55; L major viab: 34; CHOP inh: 23; T cruzi repl: 0; UPR XBP1 act: -1

Results for O/N=C/c1cc(Cl)ccc1OCc1ccccc1Cl ?
UPR CHOP act: 0; Dynein transport: 1.3; L major viab: -1; CHOP inh: 107*; T cruzi repl: 9; UPR XBP1 act: 1; CHOP inh conf: 30

How did O=c1c2ccccc2nc2n1CCN2Cc1ccc(Cl)cc1 do in these assays?
UPR CHOP act: 3; Dynein transport: -0.52; L major viab: -8; CHOP inh: 99*; T cruzi repl: -16; UPR XBP1 act: -3; CHOP inh conf: 95*

Results for CC(C)CC(=O)/C(=C\c1ccc(Cl)cc1Cl)n1cncn1 ?
Dynein transport: -3; L major viab: 100*; CHOP inh: 109*; T cruzi repl: 45; CHOP inh conf: 3

Results for Cc1ccc(NC(=O)C2=C(c3ccccc3)S(=O)(=O)CCS2(=O)=O)cc1 ?
UPR CHOP act: -10; Dynein transport: -3; L major viab: -2; CHOP inh: 109*; T cruzi repl: 58*; UPR XBP1 act: -8; CHOP inh conf: 69

How did Cc1ccc(-c2nn(-c3ccccc3)cc2/C=N/NC(=O)c2ccc(Br)o2)cc1 do in these assays?
UPR CHOP act: 0; Dynein transport: 1.3; L major viab: 44; CHOP inh: 104*; T cruzi repl: 23; UPR XBP1 act: -6; CHOP inh conf: 121*

Results for CC1CCCN(C(=O)N2c3ccccc3Sc3ccccc32)C1 (stereo unspecified) ?
UPR CHOP act: 0; Dynein transport: -0.57; L major viab: 5; CHOP inh: 1; T cruzi repl: 31; UPR XBP1 act: 0

How did COc1ccccc1/C=C/C(=O)OCCN1C(=O)c2ccccc2C1=O do in these assays?
UPR CHOP act: -1; T cruzi repl: -7; UPR XBP1 act: -4

How did COc1cccc(CCNC(=O)CCc2nnc(-c3cc(C)oc3C)o2)c1 do in these assays?
UPR CHOP act: -1; T cruzi repl: -14; UPR XBP1 act: 0

What do the screens show for `C=C(C)COc1ccc(-c2[nH]ncc2Oc2cccc(OC)c2)c(O)c1`?
UPR CHOP act: 1; Dynein transport: -0.034; L major viab: 74*; CHOP inh: 103*; T cruzi repl: -4; UPR XBP1 act: 3; CHOP inh conf: 12
